From ChEMBL document CHEMBL1649382, “Synthesis and in vitro anticancer evaluation of some novel hexahydroquinoline derivatives having a benzenesulfonamide moiety” (Eur J Med Chem, 2011) come the findings set out here.

The structures appear in SMILES notation. In brackets after ≈: the same amount, converted by molar mass.

The nature of experiment [1]: Cytotoxicity against mouse EAC assessed as non-viable cells at 100 ug/ml after 2 hrs by trypan blue exclusion test. The class given is functional, Ehrlich. A digest of the protocol:
(§1)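 Mouse EAC cells came from ascitic fluid by needle aspiration, at 2.5×10^6 per mL in RPMI-1640. Each tube held 0.8 mL medium (glutamine, fetal calf serum, streptomycin, penicillin), 0.1 mL compound dissolved in DMSO (stock 10–100 µg per mL) and 0.1 mL of cells, at 37 °C for 2 h. Trypan blue staining gave the percentage of non-viable cells, as the mean of three experiments ± SD.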

The nature of experiment [2]: Cytotoxicity against mouse EAC assessed as non-viable cells at 50 ug/ml after 2 hrs by trypan blue exclusion test. The class given is functional, Ehrlich. A digest of the protocol:
as §1

A short description of experiment [3]: Cytotoxicity against mouse EAC assessed as non-viable cells at 10 ug/ml after 2 hrs by trypan blue exclusion test. The class given is functional, Ehrlich. A digest of the protocol:
as §1

A short description of experiment [4]: Cytotoxicity against mouse EAC assessed as non-viable cells at 25 ug/ml after 2 hrs by trypan blue exclusion test. The class given is functional, Ehrlich. A digest of the protocol:
as §1

A short description of experiment [5]: Cytotoxicity against mouse EAC assessed as non-viable cells after 2 hrs by trypan blue exclusion test. The class given is functional, cell-based. To be noted: Ehrlich. A digest of the protocol:
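EAC cells were aspirated from the ascitic fluid of preinoculated mice and suspended in RPMI-1640 at 2.5×10^6 per mL. Each tube held 0.8 mL supplemented medium, 0.1 mL of a DMSO solution (100, 50, 25 or 10 µg per mL DMSO) and 0.1 mL of cells, incubated 2 h at 37 °C. Non-viable cells were counted by trypan blue. The survival-versus-concentration curve gave IC50, the concentration causing 50% mortality.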

With `Cc1ccc(C(=O)NC2=C(C#N)C(c3ccc(Cl)cc3Cl)C3=C(CCCC3=O)N2c2ccc(S(N)(=O)=O)cc2)cc1` (stereo not given), the Activity in experiment [1] is on record as 40%; in experiment [2], 40%; in experiment [3], 20%; in experiment [4] it was 30%. Further, the IC50 (in general, the point on the concentration scale where inhibition reaches its midpoint) in experiment [5] is over 100 µg/mL.

In the case of `CC(=O)CC(=O)NC1=C(C#N)C(c2ccc(Cl)cc2Cl)C2=C(CCCC2=O)N1c1ccc(S(N)(=O)=O)cc1` (stereo not given), the Activity in experiment [1] was determined as 80%; in experiment [2] it was 60%; in experiment [3] it was 40%; in experiment [4], 44%. In addition, the IC50 in experiment [5] was 64 µg/mL (≈ 112 µM).

On to `NS(=O)(=O)c1ccc(N2C3=C(C(=O)CCC3)C(c3ccc(Cl)cc3Cl)c3c2nc(CCl)[nH]c3=O)cc1` (stereo not given), for which the Activity in experiment [1] is 40%; in experiment [2], 35%; in experiment [3], 30%; in experiment [4], 30%. Also, the IC50 in experiment [5] is over 100 µg/mL.

On to `CN(C)c1ccc(/C=N/C2=C(C#N)C(c3ccc(Cl)cc3Cl)C3=C(CCCC3=O)N2c2ccc(S(N)(=O)=O)cc2)cc1` (stereo not given), for which the Activity was determined as 40% in experiment [1], 30% in experiment [2], 10% in experiment [3] and 30% in experiment [4]. For the same compound, the IC50 in experiment [5] was over 100 µg/mL.

`Cc1nc2c(c(=S)[nH]1)C(c1ccc(Cl)cc1Cl)C1=C(CCCC1=O)N2c1ccc(S(N)(=O)=O)cc1` (stereo not given): the Activity in experiment [1] amounted to 60%; in experiment [2] it was 40%; in experiment [3], 30%; in experiment [4] it was 40%. For the same compound, the IC50 in experiment [5] was over 100 µg/mL.

Consider `NS(=O)(=O)c1ccc(N2C3=C(C(=O)CCC3)C(c3ccc(Cl)cc3Cl)c3c2nc(-c2ccc(Br)cc2)[nH]c3=O)cc1` (stereo not given), for which the Activity in experiment [1] is on record as 100%; in experiment [2], 60%; in experiment [3], 20%; in experiment [4] it was 50%. Besides, the IC50 in experiment [5] worked out at 25 µg/mL (≈ 37.2 µM).

With `NC1=C(C(=O)O)C(c2ccc(Cl)cc2Cl)C2=C(CCCC2=O)N1c1ccc(S(N)(=O)=O)cc1` (stereo not given), the Activity is recorded as 60% in experiment [1], 10% in experiment [2], 0% in experiment [3] and 0% in experiment [4]. Moreover, the IC50 in experiment [5] was over 100 µg/mL.

Regarding `CC(Cl)Cc1nc2c(c(=O)[nH]1)C(c1ccc(Cl)cc1Cl)C1=C(CCCC1=O)N2c1ccc(S(N)(=O)=O)cc1` (stereo not given), the Activity in experiment [1] is listed as 60%; in experiment [2] it was 40%; in experiment [3] it was 30%; in experiment [4], 40%. In addition, the IC50 in experiment [5] is over 100 µg/mL.

On to `NC(=O)C1=C(N)N(c2ccc(S(N)(=O)=O)cc2)C2=C(C(=O)CCC2)C1c1ccc(Cl)cc1Cl` (stereo not given), for which the Activity in experiment [1] is on record as 45%; in experiment [2], 40%; in experiment [3], 30%; in experiment [4], 30%. The IC50 in experiment [5] is over 100 µg/mL.

For the compound `Cc1ccc(-c2nc3c(c(=O)[nH]2)C(c2ccc(Cl)cc2Cl)C2=C(CCCC2=O)N3c2ccc(S(N)(=O)=O)cc2)cc1` (stereo not given), the Activity in experiment [1] is 60%; in experiment [2] it was 55%; in experiment [3], 30%; in experiment [4], 55%. Besides, the IC50 in experiment [5] was determined as 28 µg/mL (≈ 46.1 µM).

Take `COc1cc(C(=O)NC2=C(C#N)C(c3ccc(Cl)cc3Cl)C3=C(CCCC3=O)N2c2ccc(S(N)(=O)=O)cc2)cc(OC)c1OC` (stereo not given): the Activity worked out at 95% in experiment [1], 95% in experiment [2], 0% in experiment [3] and 20% in experiment [4]. Also, the IC50 in experiment [5] was 60 µg/mL (≈ 87.8 µM).

As to `NS(=O)(=O)c1ccc(N2C3=C(C(=O)CCC3)C(c3ccc(Cl)cc3Cl)c3c2nc(-c2ccccc2)[nH]c3=O)cc1` (stereo not given), the Activity in experiment [1] was 60%; in experiment [2] it was 10%; in experiment [3], 0%; in experiment [4], 0%. In addition, the IC50 in experiment [5] was over 100 µg/mL.

As to `CN(C)c1ccc(/C=C/C=N/C2=C(C#N)C(c3ccc(Cl)cc3Cl)C3=C(CCCC3=O)N2c2ccc(S(N)(=O)=O)cc2)cc1` (stereo not given), the Activity in experiment [1] came to 20%; in experiment [2] it was 20%; in experiment [3], 10%; in experiment [4], 20%. Further, the IC50 in experiment [5] is over 100 µg/mL.

For the compound `COc1cccc2c1C(=O)c1c(O)c3c(c(O)c1C2=O)C[C@@](O)(C(=O)CO)C[C@@H]3O[C@H]1C[C@H](N)[C@H](O)[C@H](C)O1` [DOXORUBICIN], the Activity in experiment [1] came out at 100%; in experiment [2], 68%; in experiment [3], 19%; in experiment [4] it was 32%. Further, in experiment [5], the IC50 was 38 µg/mL (≈ 69.9 µM).

In the case of `CC(Cl)CC(=O)NC1=C(C#N)C(c2ccc(Cl)cc2Cl)C2=C(CCCC2=O)N1c1ccc(S(N)(=O)=O)cc1` (stereo not given), the Activity in experiment [1] stood at 60%; in experiment [2] it was 55%; in experiment [3], 20%; in experiment [4] it was 50%. In experiment [5], the IC50 is 25 µg/mL (≈ 42.1 µM).

Regarding `N#CC1=C(NC(=O)/C=C/c2ccccc2)N(c2ccc(S(N)(=O)=O)cc2)C2=C(C(=O)CCC2)C1c1ccc(Cl)cc1Cl` (stereo not given), the Activity was 45% in experiment [1], 40% in experiment [2], 30% in experiment [3] and 30% in experiment [4]. For the same compound, in experiment [5], the IC50 was over 100 µg/mL.

Regarding `CCO/C=N/C1=C(C#N)C(c2ccc(Cl)cc2Cl)C2=C(CCCC2=O)N1c1ccc(S(N)(=O)=O)cc1` (stereo not given), the Activity in experiment [1] was determined as 40%; in experiment [2] it was 35%; in experiment [3] it was 30%; in experiment [4] it was 30%. The IC50 in experiment [5] was over 100 µg/mL.

With `N#CC1=C(N)N(c2ccc(S(N)(=O)=O)cc2)C2=C(C(=O)CCC2)C1c1ccc(Cl)cc1Cl` (stereo not given), the Activity in experiment [1] stood at 95%; in experiment [2], 65%; in experiment [3], 40%; in experiment [4], 50%. The IC50 in experiment [5] was found to be 25 µg/mL (≈ 51.1 µM).

`N#CC1=C(NC(=O)c2ccc([N+](=O)[O-])cc2)N(c2ccc(S(N)(=O)=O)cc2)C2=C(C(=O)CCC2)C1c1ccc(Cl)cc1Cl` (stereo not given): the Activity in experiment [1] is reported as 70%; in experiment [2] it was 50%; in experiment [3], 40%; in experiment [4] it was 40%. Moreover, the IC50 in experiment [5] amounted to 50 µg/mL (≈ 78.3 µM).

In the case of `N#CC1=C(/N=C/c2ccc([N+](=O)[O-])cc2[N+](=O)[O-])N(c2ccc(S(N)(=O)=O)cc2)C2=C(C(=O)CCC2)C1c1ccc(Cl)cc1Cl` (stereo not given), the Activity in experiment [1] came out at 20%; in experiment [2], 20%; in experiment [3], 10%; in experiment [4], 20%. Moreover, the IC50 in experiment [5] was over 100 µg/mL.

For `N#CC1=C(NC(=O)c2ccccc2)N(c2ccc(S(N)(=O)=O)cc2)C2=C(C(=O)CCC2)C1c1ccc(Cl)cc1Cl` (stereo not given), the Activity in experiment [1] came out at 75%; in experiment [2] it was 70%; in experiment [3] it was 50%; in experiment [4], 60%. Further, in experiment [5], the IC50 is 10 µg/mL (≈ 16.8 µM).

For `N#CC1=C(NC(=O)C2CC2)N(c2ccc(S(N)(=O)=O)cc2)C2=C(C(=O)CCC2)C1c1ccc(Cl)cc1Cl` (stereo not given), the Activity was found to be 60% in experiment [1], 40% in experiment [2], 20% in experiment [3] and 40% in experiment [4]. The IC50 in experiment [5] came to 75 µg/mL (≈ 135 µM).

As to `NS(=O)(=O)c1ccc(N2C3=C(C(=O)CCC3)C(c3ccc(Cl)cc3Cl)c3c2nc(C2CC2)[nH]c3=O)cc1` (stereo not given), the Activity turned out to be 60% in experiment [1], 52% in experiment [2], 27% in experiment [3] and 44% in experiment [4]. In experiment [5], the IC50 turned out to be 56 µg/mL (≈ 100 µM).
